Screening data as filed in PubChem.
SENP8 block-1: blocks the human protease SENP8; inhibition, % at 10 µM; AID 2540; purified SENP8, Z-RLRGG-aminoluciferin cleavage, luminescence; Q96LD8; 330,000 tested, 1.2% active; in the data active = inhibition above about 50%
Target sequence (Q96LD8 whole entry, looked up): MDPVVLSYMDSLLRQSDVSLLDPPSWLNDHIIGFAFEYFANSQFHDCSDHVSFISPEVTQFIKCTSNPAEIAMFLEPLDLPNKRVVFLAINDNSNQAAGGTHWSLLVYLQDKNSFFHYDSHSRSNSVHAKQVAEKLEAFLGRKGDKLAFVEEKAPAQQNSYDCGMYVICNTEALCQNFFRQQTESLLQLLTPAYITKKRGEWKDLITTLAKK
SENP8 block-2: blocks human SENP8 cleavage of Nedd8 substrate | recombinant SENP8, Nedd8 substrate fluorescence | inhibition, % at 20 µM | 360,000 tested, 0.64% active | AID 602440; in the data active = inhibition mostly above about 40%, no sharp cut-off; inactive = mostly below about 27%
SENP1 FRET inh: SENP1 (human) catalytic domain inhibition | recombinant SENP1 catalytic domain, CyPet-SUMO1-YPet FRET cleavage | inhibition, % at 10 µM | 360,000 tested, 0.21% active | AID 624204;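 active = inhibition at least 30% at 10 µM, raw YFP signal under a set limit, fluorescence ratio 0.5 to 1.5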
Target sequence (Q9P0U3 419-644 limits assumed): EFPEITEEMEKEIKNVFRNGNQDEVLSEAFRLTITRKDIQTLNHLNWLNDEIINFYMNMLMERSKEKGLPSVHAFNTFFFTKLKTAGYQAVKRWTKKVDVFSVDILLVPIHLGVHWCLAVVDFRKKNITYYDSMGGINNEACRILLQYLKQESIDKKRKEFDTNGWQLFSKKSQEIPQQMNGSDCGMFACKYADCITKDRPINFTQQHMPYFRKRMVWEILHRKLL
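Material: hSENP1 catalytic domain, recombinant; medium: Tris pH 8 with BME, BSA, NP40 and catalase; compound: single concentration of 10 µM compound, 0.5% DMSO final; technique: FRET read of cyan and yellow fluorescence; timing: 50 min enzyme reaction, room temperature, light-protected; reagent: SFCypet-SUMO1-SFYpet substrate at 25 nM; control set: no-enzyme low, enzyme-DMSO high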
SENP6 block: blocks the human protease SENP6 | Q9GZR1 | Recombinant SENP6 catalytic domain, aminoluciferin luminescence | inhibition, % at 10 µM | 330,000 tested, 1.8% active;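 active = inhibition above about 50% at the single tested dose, limit read from the data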
HSP90 refold inh: blocks HSP90-mediated luciferase refolding in reticulocyte lysate; Rabbit reticulocyte lysate, luciferase refolding luminescence, 3 h; inhibition, % at 5.6 µM; 290,000 tested, 0.91% active; AID 1789;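 active = inhibition above the screen-wide mean plus 3 SD, computed separately per campaign, cut at about 16% in these data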;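 note: inhibitors lower the luminescence because luciferase stays unfolded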
SENP7 block: SENP7 protease inhibition | 330,000 tested, 1.5% active | Q9BQF6 | recombinant SENP7, Z-RLRGG-aminoluciferin luminescence, 40 min | AID 434973 | inhibition, % at 5 µM;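 active = inhibition above about 50% at the single test dose, limit read from the data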
SENP8 confirm: confirmation of human SENP8 protease inhibitors; Recombinant SENP8, Z-RLRGG-aminoluciferin luminescence, 60 min; shares compounds with SENP7 block; inhibition, % at 12.5 µM; 6,200 tested, 40% active;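 active = mean inhibition across replicates above about 50%, limit read from the data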
SENP6 conf: confirmation of human SENP6 protease inhibitors; 6,200 tested, 58% active; recombinant SENP6, Z-RLRGG-aminoluciferin luminescence; shares compounds with SENP7 block; inhibition, % at 12.5 µM
SENP7 conf: confirmation of human SENP7 protease inhibitors; shares compounds with SENP7 block; recombinant SENP7, Z-RLRGG-aminoluciferin luminescence, 40 min; inhibition, % at 12.5 µM; 6,200 tested, 69% active
Casp3 SENP sel: selectivity test for SENP inhibitors: human caspase-3 inhibition; shares compounds with SENP7 block; purified caspase-3, Z-DEVD-aminoluciferin luminescence, 60 min; inhibition, % at 12.5 µM; 6,200 tested, 60% active; AID 488918;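 active = mean inhibition above about 50%, limit read from the data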
Target sequence (P42574 28-227 limits assumed): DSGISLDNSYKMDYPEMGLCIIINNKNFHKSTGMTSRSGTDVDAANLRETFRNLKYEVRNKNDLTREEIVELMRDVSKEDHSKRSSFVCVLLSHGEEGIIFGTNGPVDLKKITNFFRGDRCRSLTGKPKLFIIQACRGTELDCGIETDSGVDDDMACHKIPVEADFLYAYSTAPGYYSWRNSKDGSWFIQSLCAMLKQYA
Luc interf: interferes with luciferase luminescence in SENP counter-screen; AID 488919; Pre-incubated SENP8/Z-RLRGG-aminoluciferin, luciferase luminescence interference; inhibition, % at 12.5 µM; 6,200 tested, 39% active; shares compounds with SENP7 block;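 active = mean inhibition above about 50% when retested at one dose, limit read from the data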
Numbers stand for hits; . = inactive; / = no result given. Rows were chosen to be rich in hits. Some 2.9% of all compounds tested hit in one or more screens of this group.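 Rule for the calls, unless noted: active = mean inhibition above about 50% in the one-dose retest (limit read from the data); inactive = the rest.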

SMILES	SENP8 block-1	SENP8 block-2	SENP1 FRET inh	SENP6 block	HSP90 refold inh	SENP7 block	SENP8 confirm	SENP6 conf	SENP7 conf	Casp3 SENP sel	Luc interf
COc1ccc2[nH]c3c(NCCCOC(C)C)ncnc3c2c1	90	.	.	93	.	96	90	93	101	96	93
CCOc1cccc(C(=O)Nc2cccc(C(C)=O)c2)c1	.	.	.	.	.	.	/	/	/	/	/
Cc1cccc(/C=C\c2nc3ccccc3c(=O)[nH]2)c1	80	.	.	89	.	99	55	.	54	74	.
O=C(Nc1ccc(OCc2ccccc2)cc1)c1cccc([N+](=O)[O-])c1	.	.	.	.	.	56	.	.	.	.	.
Cc1ccc(Cn2ccc(-c3cnc(-c4ccccc4)s3)n2)cc1	.	.	.	51.4	.	.	.	.	.	.	.
COc1cc(O)cc2cc3c(c(O)c12)C(=O)CC(C)(O)O3 (stereo not given)	.	.	.	58	/	.	.	.	.	.	.
COc1ccc(-n2nc(C(=O)NCC(=O)Nc3cc(OC)c(OC)c(OC)c3)c3ccccc3c2=O)cc1OC	.	.	.	.	.	.	/	/	/	/	/
CCN(CC)C(=O)C1=C(C)N(Cc2ccccc2)C(=O)C(CC(=O)NCc2ccco2)C1 (stereo not given)	/	.	.	/	/	/	/	/	/	/	/
CC1CCC(C(C)C)C(OC(=O)CSc2n[nH]c(=O)[nH]c2=O)C1 (stereo not given)	50.8	.	.	.	.	.	.	.	.	.	.
COC(=O)c1cn(C(=O)c2cc(Cl)ccc2Cl)c2ccccc12	.	.	.	.	.	.	/	/	/	/	/
O=C(c1ccc2c3n(nc2c1)-c1ccccc1CO3)N1CCOCC1	86.6	.	.	92.9	/	94.6	93.0	93.3	100.9	97.7	92.3
Cc1ccc(NS(=O)(=O)Cc2ccccc2)cc1Cl	.	.	.	.	.	.	/	/	/	/	/
COc1ccc(-c2cc(C(=O)N3CCCCCC3)no2)cc1	.	.	.	57	.	.	.	50	83	56	.
Cc1ccc(-c2nnc(-c3cccc(Br)c3)o2)cc1	.	.	.	74	.	60	.	.	.	.	.
COC(=O)c1cccnc1Oc1ccccc1	.	.	.	.	.	.	/	/	/	/	/
CCN1C(=O)/C(=C2/Sc3ccccc3N2CC)S/C1=N\c1ncn[nH]1	.	.	.	.	.	.	/	/	/	/	/
COc1cc2nn(-c3ccccc3N)nc2cc1OC	/	.	.	/	/	/	/	/	/	/	/
C#CCOCCOCCOCCNc1nc(N2CCOCC2)nc(N2CCN(C(=O)Cn3cc(CCCCN)nn3)CC2)n1	/	.	.	/	/	/	/	/	/	/	/
COc1ccc(-c2cc(=O)c3cc(OC)ccc3o2)cc1	87.9	.	.	92.0	.	98.3	.	.	.	.	.
CC(=O)Nc1ccc(S(=O)(=O)NC2=C(N3CCN(Cc4ccccc4)CC3)C(=O)c3ccccc3C2=O)cc1	/	.	.	/	.	/	/	/	/	/	/
Cc1cc(C)c(NC(=O)CSCc2c(C)noc2C)c(C)c1	.	.	.	.	/	.	/	/	/	/	/
CN(C)/N=C/C=C1\CCC/C(=C/c2cccs2)C1=O	.	.	.	.	.	.	/	/	/	/	/
O=C(O)c1ccc(-c2noc(-c3ccccc3F)n2)cc1	96	.	.	99	/	99	100	101	104	100	95
Cc1ccc2c(c1)Sc1c(ccc3ccccc13)N2	56	.	.	80	.	.	.	.	.	.	.
COc1ccc(-c2cc(-c3nc4ccccn4c3NCc3ccccc3)ccc2OC)cc1	.	.	.	.	/	.	/	/	/	/	/
SMILES	SENP8 block-1	SENP8 block-2	SENP1 FRET inh	SENP6 block	HSP90 refold inh	SENP7 block	SENP8 confirm	SENP6 conf	SENP7 conf	Casp3 SENP sel	Luc interf
NC(=O)c1c(NC(=O)c2cc3ccccc3o2)sc2c1CCC2	.	.	.	60	.	.	.	.	67	.	.
CC(=O)c1ccc(N=Nc2c(C)[nH][nH]c2=O)cc1	.	56	.	55	/	79	56	57	76	88	.
O=C1NC(c2cc(Cl)cc([N+](=O)[O-])c2O)Nc2ccccc21 (stereo not given)	69	.	.	87	.	.	.	.	.	.	.
COC(=O)C1=C(C)NC(=S)NC1c1ccc(-c2cc(Cl)ccc2Cl)o1 (stereo not given)	.	.	.	.	.	.	/	/	/	/	/
Cc1cccc(-c2nnc(-c3ccc(N)cc3)o2)c1	.	.	.	.	.	53	.	65	88	63	.
Cc1ccc(S(=O)(=O)Oc2cccc(/C=N/Nc3ccc(C(=O)O)cc3)c2)cc1	88	.	.	.	.	62	.	96	101	.	90
O=c1oc2cc(O)c(Cl)cc2c2ccccc12	.	.	.	61	.	.	50	.	73	68	.
CCCC[n+]1ccc(-c2nc3ccc([N+](=O)[O-])cc3[nH]2)cc1	.	.	.	.	.	.	/	/	/	/	/
C=CCn1nnnc1SCC(=O)Nc1cccc(C(F)(F)F)c1	.	.	.	.	.	.	/	/	/	/	/
Cc1ccc(NC(=O)CN(C)C(=O)COC(=O)C2=COCCO2)cc1	.	.	.	.	/	.	/	/	/	/	/
CCC(=O)Nc1nc(C)c(-c2csc(Nc3ccc(C(=O)O)cc3)n2)s1	.	.	.	.	.	.	/	/	/	/	/
COc1ccc(C2=NN(CN3C(=O)C(=O)c4ccccc43)C(c3ccc(Br)cc3)C2)cc1 (stereo not given)	.	.	.	.	.	81	.	.	.	.	.
O=C(Nc1ccncc1)c1ccc2c(c1)OCCO2	.	.	.	.	.	.	/	/	/	/	/
Cc1cc(C(=O)Nc2ccncc2)c(C)o1	/	.	.	/	/	/	/	/	/	/	/
Cc1cc(C(=O)Nc2ccc3ccccc3c2)oc1C	61	.	.	68	.	54	.	66	89	50	53
COc1cccc(C(=O)NCCN2CCC(n3c(=O)[nH]c4ccccc43)CC2)c1	/	.	.	/	/	/	/	/	/	/	/
O=C(N1CCN=C1SCc1cccnc1)C12CC3CC(CC(C3)C1)C2	.	.	.	.	.	.	/	/	/	/	/
O=C(NCCCN1CCOCC1)c1sc2cc([N+](=O)[O-])ccc2c1Cl	.	.	.	62	.	.	.	.	.	.	.
